Legend:
blood plasma = test: Activated partial thromboplastin time test
Method in brief: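 Plasma was separated from fresh blood by centrifugation at 5000x g for 5 min. It was mixed with an equal volume of test formulation and aPTT reagent, and coagulation was activated with pre-warmed […] CaCl2. Clotting time (s) was recorded spectrophotometrically on a coagulation analyzer, […]. Triplicates, mean ± S.D.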

[1] = test system: female albino (BALB/c) mice; test: In vivo acute toxicity: histopathological examinations; details: i.v., after 7 days, H&E stain
Method in brief: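 Female BALB/c mice (30–35 g, 8–10 weeks) were randomised to 6 groups (n=3) and given test formulations i.v. via tail vein as two equal doses on days 1 and 3; the saline group was the control. OECD 425 was followed except for the i.v. route. At day 7 mice were killed by cervical dislocation. Heart, liver, kidney and lungs were saline-washed, sectioned by rotary microtome, H&E-stained and examined by light microscopy.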

SK-OV-3 cells [2] = test: In vitro genotoxicity, alkaline comet assay; assay type: cell-based, human; details: SK-OV-3, 4 h, equitoxic dose, light dose 0.05 Jcm^−2
Method in brief: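 SK-OV-3 cells (100,000/well, six-well plate) adhered overnight, then treated with test formulations for 4 h at 37 °C. After a medium change, cells were irradiated at an equitoxic light dose giving 80% viability and returned for 12 h. Cells were trypsinised, washed twice in PBS, set to 80,000 cells/mL and embedded in 1% low-melting agarose. Slides were ethanol-fixed (70%, 20 min), SYBR Safe-stained and viewed by fluorescence microscopy; 50 comets scored per formulation.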

SK-OV-3 cells [3] = test: Assessment of reactive oxygen species; assay type: cell-based, human; details: mTHPC 5 µM, THP 50 µM, 4 h, light dose 0.5 J.cm^−2 vs dark
Method in brief: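 SK-OV-3 cells (IMDM, 10% FCS, non-essential amino acids, 37°C, 7% CO2) were seeded at 25,000/well overnight and washed with DPBS pH 7.4 containing Ca2+/Mg2+. They were loaded with 25 µM H2DCFDA for 1 h at 37 °C, washed, then exposed to free drug or formulation for 4 h at 37°C. After medium exchange, cells were irradiated at 652 nm, lysed, and read at λex 485/λem 520 nm.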

[4] = test system: female albino (BALB/c) mice; test: In vivo acute toxicity: body visceral index; details: i.v., post 7 days
Method in brief: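 Female BALB/c mice (30–35 g, 8–10 weeks; 22 ± 2 °C, 12 h light/dark) were randomised into 6 groups of 3. Free drugs in 0.1% DMSO, formulations or saline were given i.v. via tail vein as two equal doses on days 1 and 3 (mTHPC 0.15 mg.kg−1, THP 5 mg.kg−1 equivalent). On day 7, after cervical dislocation, heart, kidney, liver and lungs were washed in saline and weighed. Organ-to-body weight index was compared with controls; mean ± S.D.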

[5] = test system: female albino (BALB/c) mice; test: In vivo acute toxicity: serum biochemical analysis; details: i.v., after 7 days
Method in brief: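 Female BALB/c mice (30–35 g, 8–10 weeks) were used in groups of 3. Free drugs in 0.1% DMSO, formulations or saline were given i.v. via tail vein as two equal doses on days 1 and 3 (mTHPC 0.15 mg.kg−1, THP 5 mg.kg−1 equivalent). On day 7, blood was drawn under anesthesia by thoracic puncture and spun at 1200x g for 10 min. Supernatant was stored at −20 °C and then analysed on a serum biochemistry analyzer.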

SK-OV-3 cells [6] = test: In vitro cytotoxicity; assay type: cell-based, human
Method in brief: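 SK-OV-3 cells (IMDM, 10% FCS, non-essential amino acids, 37°C, 7% CO2) were seeded at 10,000/well and left to adhere overnight. They were exposed to a concentration series of free drug (in DMSO) or formulations for 4 h, then switched to fresh medium without irradiation (dark). Next day, MTT (2 mg.mL−1) was added for 4 h, formazan was dissolved in DMSO, and A570 was read. Untreated cells were set as 100%. Three independent experiments; IC50 from non-linear fit.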

Ex vivo hemolysis assay = details: human, washed red blood cells (RBC suspension diluted 1:50), pH 7.4
Method in brief: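 Donor blood in EDTA was spun at 500× g for 5 min. RBCs were washed three times in DPBS pH 7.4, then diluted 1:50 in PBS. The suspension was incubated with test formulations in V-bottom plates for 1 h at 37 °C with orbital shaking. After centrifugation, supernatant absorbance was read at 540 nm. Triton X-100 defined 100% hemolysis, with saline as the other control. Triplicates, mean ± S.D.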

SK-OV-3 cells [7] = test: Cellular uptake pathway analysis with chlorpromazine and Filipin-III; assay type: cell-based, human; details: 30 µM chlorpromazine, 15 µM Filipin III, light dose 0.5 Jcm^−2
Method in brief: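 SK-OV-3 cells seeded at 10,000/well, adhered overnight (37 °C, 5% CO2), washed in PBS with Ca2+/Mg2+. Pre-incubated 1 h with chlorpromazine (30 µM) or Filipin III (15 µM), then exposed to test formulations or free drugs in DMSO (photosensitiser 1.5 µM, chemotherapeutic 50 µM) for a total of 4 h. Medium replaced, irradiated 0.50 J.cm−2, MTT after 24 h; un-irradiated dark control.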

SMILES	aPTT coagulation time (blood plasma) [s]	Histopathology: kidney [1]	Histopathology: liver [1]	Histopathology: lungs [1]	DNA damage class (olive tail moment, comet assay) (SK-OV-3 cells [2])	Intracellular ROS production (SK-OV-3 cells [3])	Visceral body index: kidney weight vs control group [4]	Visceral body index: liver weight vs control group [4]	ALP level vs control group [5]	ALT level vs control group [5]	AST level vs control group [5]	Bilirubin level vs control group [5]	Creatinine level vs control [5]	Total protein level [5]	Uric acid level vs control group [5]	Cytotoxicity (reduction in cell viability) (SK-OV-3 cells [6]; SK-OV-3, dose of 100 µM, no irradiation) [%]	hemolysis at 1 h (Ex vivo hemolysis assay) [%]	Cellular uptake mechanism (SK-OV-3 cells [7])	Reduction of cell viability (dark toxicity) (SK-OV-3 cells [6]; SK-OV-3, without irradiation, highest mTHPC concentration 5 µM) [%]
COc1cccc2c1C(=O)c1c(O)c3c(c(O)c1C2=O)C[C@@](O)(C(=O)CO)C[C@@H]3O[C@H]1C[C@H](N)[C@H](O[C@@H]2CCCCO2)[C@H](C)O1 [THP, [2″R]‐4′‐O‐tetrahydropyranyl‐doxorubicin]	127.7	signs of necrosis, apoptosis, as well as congestion of the renal tissue	some signs of the apoptotic cells with fibrosis, pyknosis (condensation of nuclei due to apoptosis) and hepatic lesions	small changes in the lung′s histology with the breakage of the lung′s fiber	class-II (class-II damage (5–20%; low damage))	no significant difference in the ROS levels	slight increase in the organ weight	highest increase	highest increase	increased	highest level	slightly higher	increased	slight increase	moderately increased	72.26 ± 5.40	20	None of the inhibitors was able to minimize the uptake	–
Oc1cccc(-c2c3nc(c(-c4cccc(O)c4)c4ccc([nH]4)c(-c4cccc(O)c4)c4nc(c(-c5cccc(O)c5)c5ccc2[nH]5)CC4)C=C3)c1 [mTHPC, 5, 10, 15, 20-tetrakis (3-hydroxyphenyl) chlorin]	60.2	–	–	–	class-II (class-II damage (5–20%; low damage))	increased levels of intracellular ROS	slight increase in the organ weight	–	–	increased	slightly higher	slightly higher	increased	slight increase	–	–	14	None of the inhibitors was able to minimize the uptake	18.51 ± 1.87

From PMC7884954 (International Journal of Nanomedicine, 2021)
